Test results from ChEMBL document CHEMBL1125098, “Lipophilic 1,3-xylyl-21-crown-6 macrocyclic polyether 2-carboxylic acids as biological mimics of the ionophore antibiotics” (1990).
≈ marks a conversion by molar mass, not a printed value.

Experiments:
Bos taurus [1] = species on record: Bos taurus; assay: In vitro rumen propionic acid test procedure, 20 ug/mL; format: functional
Summary of the method: (§1)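 Filtered rumen fluid (10 mL) with 400 mg substrate (68% corn starch, 17% cellulose, 15% extracted soybean meal) and pH 6.8 buffer, compound at 50 or 20 μg/mL; N2-gassed, shaken at 39 °C ~6 h, triplicate. Stopped with metaphosphoric acid, then GLC peak heights of acetic/propionic/butyric acids; response expressed relative to monensin at 10 μg/mL versus untreated controls.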

Bos taurus [2] = species on record: Bos taurus; assay: In vitro rumen propionic acid test procedure, 50 ug/mL; format: functional; summary of the method: as §1
Staphylococcus aureus = assay: Antibacterial activity against Staphylococcus aureus 01A005; format: functional
Summary of the method: (§2)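 Agar dilution MIC on BHI agar: overnight BHI broth cultures (37 °C) diluted 100-fold, ~10000–20000 cells spotted by multiple inoculator; twelve 2-fold dilutions starting at 200 μg/mL; plates read after 18 h at 37 °C, single colonies disregarded. Compounds tested as macrocyclic carboxylate salts.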

[3] = Antibacterial activity Streptococcus zooepidemicus 02H001; format: functional, Streptococcus equi subsp. zooepidemicus; conditions: Streptococcus equi; summary of the method: as §2
[4] = Antibacterial activity against Streptococcus equi 02I001; format: functional; summary of the method: as §2
Clostridium perfringens = assay: Antibacterial activity was determined against Clostridium perfringens 10A002; format: functional
Summary of the method: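 Agar dilution MIC on BHI agar, twelve 2-fold dilutions of drug starting at 200 μg/mL. Overnight BHI broth cultures (37 °C) diluted 100-fold; about 10000–20000 cells spotted per point by multiple inoculator. Plates read after 18 h at 37 °C, single colonies disregarded. Incubated anaerobically under 80% N₂, 10% CO₂, 10% H₂ in an anaerobic chamber.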

## COc1cc2c(C(=O)O)c(c1)COCCOCCOc1c(C)cc(C(C)(C)CC(C)(C)C)cc1OCCOCCOC2
Bos taurus [1]
  Stimulation: 0.04%
Bos taurus [2]
  Stimulation: 0.42%
Staphylococcus aureus
  MIC: 50 µg/mL (≈ 84.9 µM)
[3]
  MIC: 25 µg/mL (≈ 42.5 µM)
[4]
  MIC: 25 µg/mL (≈ 42.5 µM)

## Cc1cc(C(C)(C)CC(C)(C)C)cc2c1OCCOCCOCc1cc(Br)cc(c1C(=O)O)COCCOCCO2
Bos taurus [1]
  Stimulation: 0.06%
Bos taurus [2]
  Stimulation: 0.53%
Staphylococcus aureus
  MIC: 12.5 µg/mL (≈ 19.6 µM)
[3]
  MIC: 12.5 µg/mL (≈ 19.6 µM)
[4]
  MIC: 6.25 µg/mL (≈ 9.8 µM)

## CC(C)(C)CC(C)(C)c1cc(CCc2ccccc2)c2c(c1)OCCOCCOCc1cc(C(C)(C)C)cc(c1C(=O)O)COCCOCCO2
Clostridium perfringens
  MIC: 1.56 µg/mL (≈ 2.21 µM)
Bos taurus [1]
  Stimulation: 0.32%
Bos taurus [2]
  Stimulation: 1.09%
Staphylococcus aureus
  MIC: 6.25 µg/mL (≈ 8.87 µM)
[3]
  MIC: 1.56 µg/mL (≈ 2.21 µM)
[4]
  MIC: 1.56 µg/mL (≈ 2.21 µM)

## Cc1cc(C(C)(C)CC(C)(C)C)cc2c1OCCOCCOCCOCc1cc(C(C)(C)C)cc(c1C(=O)O)COCCOCCOCCO2
Clostridium perfringens
  MIC: 12.5 µg/mL (≈ 17.8 µM)
Bos taurus [1]
  Stimulation: 0.11%
Bos taurus [2]
  Stimulation: 0.41%
Staphylococcus aureus
  MIC: 12.5 µg/mL (≈ 17.8 µM)
[3]
  MIC: 6.25 µg/mL (≈ 8.89 µM)
[4]
  MIC: 3.12 µg/mL (≈ 4.44 µM)

## CC(C)(C)CC(C)(C)c1ccc2c(c1)OCCOCCOCc1cccc(c1C(=O)O)COCCOCCO2
Clostridium perfringens
  MIC: 25 µg/mL (≈ 45.9 µM)
Bos taurus [1]
  Stimulation: 0.4%
Bos taurus [2]
  Stimulation: 1.02%
Staphylococcus aureus
  MIC: 25 µg/mL (≈ 45.9 µM)
[3]
  MIC: 25 µg/mL (≈ 45.9 µM)
[4]
  MIC: 25 µg/mL (≈ 45.9 µM)

## Cc1cc(C(C)(C)CC(C)(C)C)cc2c1OCCOCCOCc1cccc(c1C(=O)O)COCCOCCO2
Bos taurus [1]
  Stimulation: 0.33%
Bos taurus [2]
  Stimulation: 0.87%
Staphylococcus aureus
  MIC: 25 µg/mL (≈ 44.7 µM)
[3]
  MIC: 50 µg/mL (≈ 89.5 µM)
[4]
  MIC: 12.5 µg/mL (≈ 22.4 µM)

## CC(C)(C)c1ccc(OCC2COc3ccccc3OCCOCCOCCOCc3cc(C(C)(C)C)cc(c3C(=O)O)CO2)cc1 (configuration not stated)
Clostridium perfringens
  MIC: 1.56 µg/mL (≈ 2.4 µM)
Bos taurus [1]
  Stimulation: 0.6%
Bos taurus [2]
  Stimulation: 1.06%
Staphylococcus aureus
  MIC: 1.56 µg/mL (≈ 2.4 µM)
[3]
  MIC: 3.12 µg/mL (≈ 4.79 µM)
[4]
  MIC: 1.56 µg/mL (≈ 2.4 µM)

## CC(C)(C)CC(C)(C)c1ccc2c(c1)OCCOCCOCc1cc(C(C)(C)C)cc(c1C(=O)O)COCCOCCO2
Clostridium perfringens
  MIC: 6.25 µg/mL (≈ 10.4 µM)
Bos taurus [1]
  Stimulation: 0.64%
Bos taurus [2]
  Stimulation: 0.97%
Staphylococcus aureus
  MIC: 12.5 µg/mL (≈ 20.8 µM)
[3]
  MIC: 6.25 µg/mL (≈ 10.4 µM)
[4]
  MIC: 6.25 µg/mL (≈ 10.4 µM)

## CC(C)(C)c1cc2c(C(=O)O)c(c1)COC(COc1ccccc1)COc1ccccc1OCCOCCOCCOC2 (configuration not stated)
Clostridium perfringens
  MIC: 25 µg/mL (≈ 42 µM)
Bos taurus [1]
  Stimulation: 0%
Staphylococcus aureus
  MIC: 25 µg/mL (≈ 42 µM)
[3]
  MIC: 50 µg/mL (≈ 84.1 µM)
[4]
  MIC: 25 µg/mL (≈ 42 µM)

## CC(C)c1cc(C(C)(C)CC(C)(C)C)cc2c1OCCOCCOCc1cc(C(C)(C)C)cc(c1C(=O)O)COCCOCCO2
Clostridium perfringens
  MIC: < 0.39 µg/mL
Bos taurus [1]
  Stimulation: 0.43%
Bos taurus [2]
  Stimulation: 0.7%
Staphylococcus aureus
  MIC: 0.78 µg/mL (≈ 1.21 µM)
[3]
  MIC: 0.78 µg/mL (≈ 1.21 µM)
[4]
  MIC: 0.78 µg/mL (≈ 1.21 µM)

## CC(C)(C)CC(C)(C)c1ccc2c(c1)OCCOCCOCCOCc1cc(C(C)(C)C)cc(c1C(=O)O)COCCOCCOCCO2
Clostridium perfringens
  MIC: 25 µg/mL (≈ 36.3 µM)
Bos taurus [1]
  Stimulation: 0.4%
Bos taurus [2]
  Stimulation: 0.52%
Staphylococcus aureus
  MIC: 50 µg/mL (≈ 72.6 µM)
[3]
  MIC: 25 µg/mL (≈ 36.3 µM)
[4]
  MIC: 12.5 µg/mL (≈ 18.1 µM)

## CC(C)(C)CC(C)(C)c1cc(Cc2ccccc2)c2c(c1)OCCOCCOCc1cc(C(C)(C)C)cc(c1C(=O)O)COCCOCCO2
Clostridium perfringens
  MIC: 1.56 µg/mL (≈ 2.26 µM)
Bos taurus [1]
  Stimulation: 0.44%
Bos taurus [2]
  Stimulation: 0.76%
Staphylococcus aureus
  MIC: 3.12 µg/mL (≈ 4.52 µM)
[3]
  MIC: 3.12 µg/mL (≈ 4.52 µM)
[4]
  MIC: 3.12 µg/mL (≈ 4.52 µM)

## CCCCCCCCCCCc1ccc2c(c1)OCCOCCOCc1cccc(c1C(=O)O)COCCOCCO2
Clostridium perfringens
  MIC: 3.12 µg/mL (≈ 5.32 µM)
Bos taurus [1]
  Stimulation: 0.46%
Bos taurus [2]
  Stimulation: 0.82%
Staphylococcus aureus
  MIC: 1.56 µg/mL (≈ 2.66 µM)
[3]
  MIC: 1.56 µg/mL (≈ 2.66 µM)
[4]
  MIC: 1.56 µg/mL (≈ 2.66 µM)

## O=C(O)c1c2cccc1COCCOCCOCCOCCOCCOC2
Clostridium perfringens
  MIC: > 200 µg/mL
Bos taurus [1]
  Stimulation: 0%
Bos taurus [2]
  Stimulation: 0%
Staphylococcus aureus
  MIC: > 200 µg/mL
[3]
  MIC: > 200 µg/mL
[4]
  MIC: > 200 µg/mL

## COCc1cc(C(C)(C)CC(C)(C)C)cc2c1OCCOCCOCc1cc(C(C)(C)C)cc(c1C(=O)O)COCCOCCO2
Clostridium perfringens
  MIC: 25 µg/mL (≈ 38.8 µM)
Bos taurus [1]
  Stimulation: 0.2%
Bos taurus [2]
  Stimulation: 0.64%
Staphylococcus aureus
  MIC: 12.5 µg/mL (≈ 19.4 µM)
[3]
  MIC: 25 µg/mL (≈ 38.8 µM)
[4]
  MIC: 12.5 µg/mL (≈ 19.4 µM)

## Cc1cc(C(C)(C)CC(C)(C)C)cc2c1OCCOCCOCc1cc(C(C)(C)C)cc(c1C(=O)O)COCCOCCO2
Clostridium perfringens
  MIC: 3.12 µg/mL (≈ 5.07 µM)
Bos taurus [1]
  Stimulation: 0.5%
Bos taurus [2]
  Stimulation: 1.02%
Staphylococcus aureus
  MIC: 6.25 µg/mL (≈ 10.2 µM)
[3]
  MIC: 6.25 µg/mL (≈ 10.2 µM)
[4]
  MIC: 3.12 µg/mL (≈ 5.07 µM)

## O=C(O)c1c2cccc1COCCOCCOc1ccccc1OCCOCCOC2
Clostridium perfringens
  MIC: > 200 µg/mL
Bos taurus [2]
  Stimulation: 0.2%
Staphylococcus aureus
  MIC: > 200 µg/mL
[3]
  MIC: > 200 µg/mL
[4]
  MIC: > 200 µg/mL
